Hits are enriched below; roughly 1.6% of the tested compounds scored in any of these assays.
ADAM17 inh: inhibitors of human ADAM17; P78536; recombinant ADAM17, EDANS/DABCYL FRET peptide cleavage; inhibition, % at 6.95 µM; 0.83% of 370,000 active;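 active = inhibition above the mean of compounds lying between control limits plus 3 SD, set per campaign, cut at about 8.5% in these data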
ADAM10 inh: ADAM10 inhibition, QFRET primary screen | recombinant ADAM10, EDANS/DABCYL FRET peptide cleavage, 3 h | inhibition, % at 7 µM | 0.62% of 370,000 active;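 active = inhibition above a per-campaign cutoff equal to the mean of compounds falling between control-based bounds plus 3 SD, cut at about 20% in these data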
Target sequence (O14672 214-748 limits assumed): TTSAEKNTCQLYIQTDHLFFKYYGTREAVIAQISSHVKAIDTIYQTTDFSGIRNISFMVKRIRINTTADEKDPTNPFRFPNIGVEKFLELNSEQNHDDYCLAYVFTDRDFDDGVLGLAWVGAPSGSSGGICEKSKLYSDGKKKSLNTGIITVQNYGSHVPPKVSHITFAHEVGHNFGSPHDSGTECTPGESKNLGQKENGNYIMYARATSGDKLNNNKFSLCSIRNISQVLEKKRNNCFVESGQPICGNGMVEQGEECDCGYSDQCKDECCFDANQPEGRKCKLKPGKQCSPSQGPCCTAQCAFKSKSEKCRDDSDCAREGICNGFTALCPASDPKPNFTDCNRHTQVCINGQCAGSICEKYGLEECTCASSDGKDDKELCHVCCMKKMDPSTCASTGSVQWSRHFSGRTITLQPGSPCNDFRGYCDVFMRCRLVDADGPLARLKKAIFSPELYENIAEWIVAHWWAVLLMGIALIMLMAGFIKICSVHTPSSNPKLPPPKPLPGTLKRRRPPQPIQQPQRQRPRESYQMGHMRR
MT1-MMP act inh: MT1-MMP (human) activation inhibition | P50281 | HT1080 RFP-PRO-GFP cells, GFP/RFP ratio fluorescence, overnight; percent of plate control window, DMSO zero | GFP/RFP ratio change, % at 20 µM | 0.061% of 360,000 active;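 active = GFP/RFP ratio change of at least 30% with cell ATP level not reduced by more than half and red fluorescence within 50% of control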
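Test system: HT1080 RFP-PRO-GFP cells; Benchmarks: DMSO and RFP-L50D-GFP cell wells; Timing: cells overnight before dosing, compound overnight, 37 °C, 5% CO2; Compound: one 20 µM compound dose with 1% DMSO; Read-out: GFP/RFP fluorescence ratio.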
DDE Tn7 FP inh: DD(E)-Tn7 binding inhibition, primary FP screen. FP displacement of FITC-Tn7 peptide from fibrin DD(E); 0% = median of compound wells per plate. inhibition, % at 8.3 µM. 0.13% of 370,000 active. AID 720508;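 active = inhibition above the mean of compounds falling within the control limits plus 3 SD of them, cut at about 14% in these data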
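Assay system: Human clot-derived fibrin DD(E) complex | Buffer or medium: Tris/NaCl/CaCl2 buffer, pH 7.8 | Repeats: One replicate per compound | Benchmarks: Aha-Tn7 high control | Measure: % inhibition scaled between sample-field median and high-control FP | Schedule: 10 min plus 3 h, room temperature | Signal: Fluorescence polarization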
Tn6 DDE FP: inhibitors of Tn6 peptide binding to human fibrin DD(E); 0.21% of 370,000 active; AID 720509; Fibrin DD(E) TRITC-Tn6 fluorescence polarization displacement; P02675; inhibition, % at 8.3 µM;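 active = inhibition above a per-campaign cutoff: mean of compounds within control limits plus 3 SD, cut at about 15% in these data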
ADAM10 confirm: human ADAM10 inhibition, confirmation; inhibition, % at 6.95 µM; shares compounds with ADAM10 inh; 1% of 2,100 active; ADAM10 QFRET peptide cleavage, EDANS fluorescence;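 active = inhibition above about 20% chosen separately for each screening run, limit read from the data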
ADAM17 counter: ADAM17 inhibition, counter-screen for ADAM10 exosite hits. shares compounds with ADAM10 inh. ADAM17 QFRET peptide cleavage, EDANS fluorescence. inhibition, % at 6.95 µM. 0.5% of 2,100 active;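 active = mean triplicate inhibition above the solvent-only control wells' mean plus 3 SD, cut at about 12% in these data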
Each line names hits and unclear results; the compound was inactive in the other large screens (follow-up assays come after a bar, where shown); ! = a repeat was not active.

CCc1noc(C)c1C(=O)OC(C)C(=O)Nc1ccc(Cl)cn1 (configuration not stated)	none
COC(=O)[C@]12C[C@H](CC(=O)NCCC(C)C)C(=O)N(Cc3ccco3)C1=C[C@H](C(C)C)O[C@@H]2C1CC1	none (no result: MT1-MMP act inh)
S=c1[nH]nc(-c2cc(-c3ccsc3)n[nH]2)n1-c1cccc2ccccc12	ADAM10 inh 23 | ADAM10 confirm inactive | ADAM17 counter inactive
Clc1ccccc1CSc1nncn1NC/C=C/c1ccccc1	ADAM10 inh 20.0 | ADAM10 confirm inactive | ADAM17 counter inactive
COc1cccc(OCC(=O)Nc2cc(Cl)ccc2Oc2ccccc2)c1	none
COC(=O)[C@]12C[C@H](CC(=O)N3CCSCC3)C(=O)N(Cc3ccccc3)C1=C[C@H](C1CCCC1)O[C@@H]2C	none (no result: MT1-MMP act inh)
O=C(CSCc1c(Cl)cccc1Cl)NN=C1CCCC1	none
CCC(C(=O)Oc1c(C(C)C)cccc1C(C)C)c1ccccc1 (configuration not stated)	ADAM10 inh 79 | ADAM10 confirm inactive | ADAM17 counter inactive
CCC[C@H]1[C@@H](NC(=O)c2cccc(Cl)c2)CC[C@@]23CCCN2C(=O)CCC[C@@H]13	none (no result: MT1-MMP act inh)
Cc1ccc(N2CCN(CC(O)COc3cccc4ccccc34)CC2)cc1 (configuration not stated)	ADAM10 inh 20.4 | ADAM10 confirm inactive | ADAM17 counter inactive
COc1cccc(NC(=O)[C@@H](NC(=O)N2CCn3c2nc2ccccc23)C(C)C)c1	ADAM10 inh 21 | ADAM10 confirm inactive | ADAM17 counter inactive
C[C@@]12C(=O)N(CCc3c[nH]c4ccccc34)CC(=O)N1[C@H]1c3ccccc3OC[C@@H]1[C@@H]2c1ccccc1	ADAM10 inh 22.1 | ADAM10 confirm inactive | ADAM17 counter inactive
Cc1ccccc1C(=O)NC1CCCCN(Cc2cccc(C(F)(F)F)c2)C1=O (configuration not stated)	none (no result: MT1-MMP act inh)
O=C(Nc1ccc2[nH]c(=S)sc2c1)c1ccccc1	none
COc1ccccc1-c1nnc(SC(C(=O)c2c[nH]c3ccccc23)c2ccccc2)n1C (configuration not stated)	ADAM10 inh 23 | ADAM10 confirm inactive | ADAM17 counter inactive
C=CCC[C@@H](Cc1ccc(F)cc1)C(=O)OC[C@@H]1CCCN1C(=O)[C@@H](CC=C)CC(=O)N(CCO)Cc1ccccc1	ADAM10 inh 21 | ADAM10 confirm inactive | ADAM17 counter inactive
Nc1cc(OC(=O)c2ccco2)nn1S(=O)(=O)c1ccc(F)cc1	ADAM10 inh 60.1 | ADAM10 confirm inactive | ADAM17 counter inactive
CCc1ccccc1N1CSC2=C(C#N)C(c3cc(OC)c(OC)cc3OC)CC(=O)N2C1 (configuration not stated)	none
Cn1cc([N+](=O)[O-])c(C(=O)N/N=C/c2ccc([N+](=O)[O-])cc2)n1	none
O=C(NNC(=S)Nc1ccc(Br)cc1)c1ccc(N2CCOCC2)c([N+](=O)[O-])c1	ADAM10 inh 20.6 | ADAM10 confirm inactive | ADAM17 counter inactive
O=C(CCc1ccccc1)N[C@H]1[C@H](OC(=O)c2ccco2)CCC[C@@]12C(=O)N(Cc1ccccc1)c1ccccc12	ADAM10 inh 21 (no result: MT1-MMP act inh) | ADAM10 confirm inactive | ADAM17 counter inactive
Cc1ccc(/C=C/C(=O)Nc2ccc([N+](=O)[O-])cc2)o1	none
COc1ccc(S(=O)(=O)N(CC(=O)Nc2ccc(S(=O)(=O)N3CCOCC3)cc2)c2ccccc2)cc1	ADAM10 inh 24 | ADAM10 confirm inactive | ADAM17 counter inactive
COC(=O)[C@]12C[C@H](CC(=O)NCc3cccc4ccccc34)C(=O)N(Cc3ccc4c(c3)OCO4)C1=C[C@H](C(C)(C)C)O[C@@H]2C	none (no result: MT1-MMP act inh)
CSc1ccc(Cn2c(C)c(C(=O)NCc3ccc(Cl)c(Cl)c3)sc2=O)cc1	ADAM10 inh 21.4 | ADAM10 confirm inactive | ADAM17 counter inactive
C/C(=N\NC(=O)COc1cccc(Cl)c1)c1ccc2c(c1)OCCO2	none
O=C(O)C(Nc1nc(C(F)(F)F)nc2ccccc12)c1ccccc1 (configuration not stated)	ADAM10 inh 19.8 | ADAM10 confirm inactive | ADAM17 counter inactive
CCOC(=O)N1CCN(C(=O)C[C@@H]2C(=O)N3CCCC4=C3[C@@]2(C(=O)OC)CCCC4)CC1	none (no result: MT1-MMP act inh)
CCN=C1NC(c2cccc(F)c2)C(C(=O)OC)=C(C)N1Cc1ccccc1C(F)(F)F (configuration not stated)	none (no result: MT1-MMP act inh)
Cc1ccc(NC(=O)Cn2c(O)c(N=NC(N)=S)c3ccccc32)cc1	none
O=C(N[C@H](C(=O)N1CCC[C@H]1C(=O)NC1CCCC1)C1CCCCC1)c1nccs1	none (no result: MT1-MMP act inh)
O=C(CSc1cn[nH]n1)Nc1nc2ccccc2s1	ADAM10 inh 20 | ADAM10 confirm inactive | ADAM17 counter inactive
COc1ccc(CCN(C)C(=O)c2oc3ccccc3c2C)cc1OC	none
CC(=O)[C@H]1CC[C@H]2[C@@H]3CCC4=CC(=O)CC[C@]4(C)[C@H]3CC[C@]12C	ADAM10 inh 21.0! | ADAM10 confirm inactive | ADAM17 counter inactive
CCOc1ccc(-c2nc(N)ncc2Oc2ccccc2Br)c(O)c1	ADAM10 inh 20.9 | ADAM10 confirm inactive | ADAM17 counter inactive
COc1ccc2c(c1)OC[C@H]1[C@H]2N2C(=O)CN(Cc3ccc(F)cc3)C(=O)[C@@]2(C)[C@H]1c1ccccc1	none
Cc1ccc(Cn2c(C)c3cnn(CC(=O)NC4CCCC4)c(=O)c3c2C)cc1	none
CCCCNC(=S)N/N=C/c1cc(C)ccc1C	ADAM10 inh 19.8 | ADAM10 confirm inactive | ADAM17 counter inactive
O=C(NO)c1ccc(C(=O)N(C2CCCCC2)C2CCCCC2)cc1	ADAM10 inh 29.6 | ADAM10 confirm 22.0 | ADAM17 counter inactive
O=C(NCCNC(=O)c1cnccn1)c1ccc(Cl)cc1	none
CC1(C)CC(=O)C=C(NNC(=O)c2cccnc2)C1	none
Cc1c(C(=O)N(C)Cc2ccc(OC(F)F)cc2)oc2ccccc12	ADAM10 inh 20 | ADAM10 confirm inactive | ADAM17 counter inactive
COc1ccc(NC(=O)CN2C(=O)C(c3ccccc3)=NC23CCCCCC3)cc1	ADAM10 inh 27 | ADAM10 confirm inactive | ADAM17 counter inactive
CCc1ccccc1N(CC(=O)NCc1ccco1)C(=O)CCC(=O)Nc1nccs1	ADAM10 inh 88.0 | ADAM10 confirm inactive | ADAM17 counter inactive
Cc1cc(N2CCN(C(=O)OC(C)(C)C)C[C@H]2C)ccc1N1CC[C@@H](O)C1	none (no result: MT1-MMP act inh)

Screening results as filed in PubChem.
